Experimental data reported in ChEMBL document CHEMBL1152188, “Alpha-S-GalCer: synthesis and evaluation for iNKT cell stimulation” (Bioorg Med Chem Lett, 2008).
Calls of active or inactive are those of the source.

Legend:
iNKT [1] = assay: Induction of cell proliferation in NOD mouse iNKT cells at 200 ng/mL after 24 hrs by CFSE dilution; format: functional, cell-based
How it was run: (§1)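 Splenocytes isolated from NOD or C57Bl/6 mice, labeled with CFSE and stimulated with the glycolipid in vitro. Proliferation read as CFSE dilution at 24 and 48 h.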

iNKT [2] = assay: Induction of cytokine expression in C57BL/6 mouse iNKT cells at 100 ng/mL after 24 hrs by intracellular staining for IFN-gamma; format: functional, cell-based
How it was run: (§2)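 Splenocytes from NOD or C57Bl/6 mice, CFSE-labeled and stimulated in vitro with the glycolipid. Cytokine induction measured by intracellular IFNγ staining at 24 and 48 h.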

iNKT [3] = assay: Induction of cytokine expression in C57BL/6 mouse iNKT cells at 200 ng/mL after 24 hrs by intracellular staining for IFN-gamma; format: functional, cell-based; how it was run: as §2
Mus musculus [4] = assay: Activation of iNKT cells in C57BL/6 mouse assessed as cell frequency at 5 or 10 ug, ip by FACS analysis; format: functional, organism-based
How it was run: (§3)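 Lipid given intraperitoneally to NOD or C57Bl/6 mice in PBS with […] Tween-20 (200 μg/mL). iNKT cell frequency and intracellular cytokine expression read by flow cytometry (FACS).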

iNKT [5] = assay: Induction of cell proliferation in NOD mouse iNKT cells at 100 ng/mL after 48 hrs by CFSE dilution; format: functional, cell-based; how it was run: as §1
iNKT [6] = assay: Induction of cell proliferation in C57BL/6 mouse iNKT cells at 200 ng/mL after 48 hrs by CFSE dilution; format: functional, cell-based; how it was run: as §1
Mus musculus [7] = assay: Activation of iNKT cells in NOD mouse assessed as intracellular cytokine expression at 5 or 10 ug, ip by FACS analysis; format: functional, organism-based; how it was run: as §3
iNKT [8] = assay: Induction of cytokine expression in NOD mouse iNKT cells at 200 ng/mL after 48 hrs by intracellular staining for IFN-gamma; format: functional, cell-based; how it was run: as §2
iNKT [9] = assay: Induction of cell proliferation in C57BL/6 mouse iNKT cells at 200 ng/mL after 24 hrs by CFSE dilution; format: functional, cell-based; how it was run: as §1
iNKT [10] = assay: Induction of cell proliferation in NOD mouse iNKT cells at 100 ng/mL after 24 hrs by CFSE dilution; format: functional, cell-based; how it was run: as §1
iNKT [11] = assay: Induction of cytokine expression in NOD mouse iNKT cells at 100 ng/mL after 48 hrs by intracellular staining for IFN-gamma; format: functional, cell-based; how it was run: as §2
iNKT [12] = assay: Induction of cell proliferation in C57BL/6 mouse iNKT cells at 100 ng/mL after 24 hrs by CFSE dilution; format: functional, cell-based; how it was run: as §1
Mus musculus [13] = assay: Activation of iNKT cells in NOD mouse assessed as cell frequency at 5 or 10 ug, ip by FACS analysis; format: functional, organism-based; how it was run: as §3
iNKT [14] = assay: Induction of cytokine expression in NOD mouse iNKT cells at 100 ng/mL after 24 hrs by intracellular staining for IFN-gamma; format: functional, cell-based; how it was run: as §2
iNKT [15] = assay: Induction of cytokine expression in C57BL/6 mouse iNKT cells at 200 ng/mL after 48 hrs by intracellular staining for IFN-gamma; format: functional, cell-based; how it was run: as §2
iNKT [16] = assay: Induction of cell proliferation in C57BL/6 mouse iNKT cells at 100 ng/mL after 48 hrs by CFSE dilution; format: functional, cell-based; how it was run: as §1
iNKT [17] = assay: Induction of cytokine expression in C57BL/6 mouse iNKT cells at 100 ng/mL after 48 hrs by intracellular staining for IFN-gamma; format: functional, cell-based; how it was run: as §2
Mus musculus [18] = assay: Activation of iNKT cells in C57BL/6 mouse assessed as intracellular cytokine expression at 5 or 10 ug, ip by FACS analysis; format: functional, organism-based; how it was run: as §3
iNKT [19] = assay: Induction of cell proliferation in NOD mouse iNKT cells at 200 ng/mL after 48 hrs by CFSE dilution; format: functional, cell-based; how it was run: as §1
iNKT [20] = assay: Induction of cytokine expression in NOD mouse iNKT cells at 200 ng/mL after 24 hrs by intracellular staining for IFN-gamma; format: functional, cell-based; how it was run: as §2

Measured: Activity

CCCCCCCCCCCCCCCCCCCCCCCCCC(=O)N[C@@H](CS[C@H]1O[C@H](CO)[C@H](O)[C@H](O)[C@H]1O)[C@H](O)[C@H](O)CCCCCCCCCCCCCC
inactive: all assays above
